From PubChem
Shown are actives, neighbours in structure and some others; about 1.2% of the full set was active somewhere.
CRFBP-R2 block = antagonists of CRF-BP/CRF-R2 complex, primary screen, cell-based, HEK293, calcium dye fluorescence, uHTS. 0.59% of 350,000 active. inhibition, % at 11.8 µM. CRF-induced calcium fluorescence. AID 588475, 2011;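 active = inhibition of the ligand-induced calcium signal above about 50% at the single tested concentration, limit read from the data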
CRFBP-R2 agonist = agonists of CRF-BP/CRF-R2 complex, primary screen, cell-based, HEK293, calcium dye fluorescence, uHTS. activation, % at 13.2 µM. 0.46% of 350,000 active. AID 588473, 2011. calcium dye fluorescence (FLIPR); percent of saturating CRF peptide response. CRF-binding protein / CRF receptor 2 complex (human);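 active = activation of at least 50%, plus an integration ratio under a set limit after plate pattern correction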;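 note: plate controls were neutral control wells without compound for no effect and CRF at EC100 for full effect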
DDE Tn6 FP inh = inhibitors of Tn6 peptide binding to fibrin DD(E), primary screen, biochemical, fluorescence polarization, human fibrin, Tn6 probe; Fibrin DD(E) TRITC-Tn6 fluorescence polarization displacement; Fibrinogen beta chain (Homo sapiens), P02675; 0.21% of 370,000 active; inhibition, % at 8.3 µM;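 active = inhibition above a per-campaign cutoff: mean of compounds within control limits plus 3 SD, cut at about 15% in these data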;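 note: 0% = median of all compound wells on the plate and 100% = blocking peptide control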
Target sequence (P02675 whole entry, looked up): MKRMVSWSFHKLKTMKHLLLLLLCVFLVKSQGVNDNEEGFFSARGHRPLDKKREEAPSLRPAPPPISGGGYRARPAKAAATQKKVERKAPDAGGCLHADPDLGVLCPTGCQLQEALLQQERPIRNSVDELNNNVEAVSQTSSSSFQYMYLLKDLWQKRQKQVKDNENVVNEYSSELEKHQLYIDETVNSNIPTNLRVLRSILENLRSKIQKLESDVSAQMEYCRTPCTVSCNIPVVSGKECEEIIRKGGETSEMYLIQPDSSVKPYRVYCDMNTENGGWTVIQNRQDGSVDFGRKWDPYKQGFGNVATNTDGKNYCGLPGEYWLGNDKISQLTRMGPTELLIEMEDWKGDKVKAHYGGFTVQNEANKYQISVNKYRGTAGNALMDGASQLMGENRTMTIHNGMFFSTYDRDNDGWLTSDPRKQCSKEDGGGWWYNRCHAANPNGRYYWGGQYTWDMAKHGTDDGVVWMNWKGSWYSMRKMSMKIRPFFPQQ
Tn7 DDE FP = inhibitors of Tn7 peptide binding to fibrin DD(E), primary screen, biochemical, fluorescence polarization, human fibrin, Tn7 probe. Fibrinogen beta chain (Homo sapiens), P02675. FP displacement of FITC-Tn7 peptide from fibrin DD(E); 0% = median of compound wells per plate. inhibition, % at 8.3 µM. 0.13% of 370,000 active. AID 720508, 2013;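 active = inhibition above the mean of compounds falling within the control limits plus 3 SD of them, cut at about 14% in these data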;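 note: 0% = plate median of compound wells and 100% = 10 µM Aha-Tn7 peptide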
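Assay system: Fibrin-DD(E) protein isolated from polymerized human fibrin clots; read-out basis: percent inhibition; medium: Tris/NaCl/CaCl2 buffer, pH 7.8; signal: FP measurement; incubation: 10 min plus 3 h, room temperature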
Numbers without * were called inactive; nt = no result shown.

SMILES	CRFBP-R2 block	CRFBP-R2 agonist	DDE Tn6 FP inh	Tn7 DDE FP
Cc1ccc(C)c(N2CCN(C(=O)c3cc4ccccn4n3)CC2)c1	-84	119*	nt	nt
COC(=O)[C@]12C[C@H](CC(=O)NCc3cccc4ccccc34)C(=O)N(Cc3ccccc3)C1=C[C@H](C(C)(C)C)O[C@@H]2C	nt	nt	6	2
Cc1nc2c(C(=O)NCCc3ccccc3)c[nH]n2c(=O)c1Cl	51*	-3	-10	9
COC(=O)[C@]12C[C@H](CC(=O)NCc3cccs3)C(=O)N(CCC3=CCCCC3)C1=C[C@H](C(C)C)O[C@@H]2C1CC1	nt	nt	0	7
Cc1ccc(CNC(=O)c2c(-c3ccccc3Cl)noc2C)cc1	17	-1	-4	0
CCCNc1ccc(C(=O)OCC)cc1[N+](=O)[O-]	61*	-8	10	3
CC(NCCOc1ccccc1F)C(=O)Nc1ccc(S(N)(=O)=O)cc1 (stereo not drawn)	14	1	-2	-1
CCN(CC)c1ccc2c(c1)OC(N)=C(C#N)C2c1cccnc1 (stereo not drawn)	-183	181*	6	-28
O=C(OCC(=O)N1CCN(c2ccccc2)CC1)c1ccccn1	53*	1	7	4
COc1ccc(OC)c(NC(=O)CSc2ncnc3c2cnn3-c2ccccc2Cl)c1	56*	0	nt	nt
O=C(c1ccc([N+](=O)[O-])cc1)N(Cc1ccc(Br)cc1)N1C(=O)CCCC1=O	-4	59*	2	-7
CC(SCc1ccccc1)C(=O)Nc1ccc(F)cc1 (stereo not drawn)	11	-2	-4	-6
CN(C)c1ccc(N=Cc2nc(-c3ccccc3)oc2O)cc1	-172	161*	-7	-2
CCCCCCCCN1C(=O)[C@H](CC(=O)NCCCCc2ccccc2)C[C@@]2(C(=O)OCC)CCCC=C12	nt	nt	3	-3
COc1ccc(-c2noc(C(=O)NCc3ccc(F)cc3)n2)cc1OC	60*	0	-6	-8
CCOC(=O)COc1cccc2c(=O)n(CC(=O)N3CCc4ccccc43)ccc12	-22	1	6	6
O=C(Nc1ccccc1)Nc1cc(OCC(F)(F)F)cc(OCC(F)(F)F)c1	55*	23	-20	-7
Cn1c(-c2c(N)n(CCCc3ccccc3)c3nc4ccccc4nc23)nc2ccccc21	-30	10	nt	nt
O=C(OCCN1C(=O)c2cccc3c(N4CCOCC4)ccc(c23)C1=O)c1cccc(Cl)c1	-169	175*	nt	nt
O=C(CNC(=O)Cc1ccccc1)NCC(=O)OCc1ccccc1	29	0	3	-8
Cc1cc(C)cc(Nc2ccc(C(=O)O)cc2N)c1	13	0	10	4
CN1/C(=C\C=C2/SC(=S)N(CC(=O)O)C2=O)C(C)(C)c2ccccc21	-185	263*	-19	-70
O=C(NC(C(=O)N/N=C/c1ccncc1)c1n[nH]c(=O)c2ccccc12)c1ccccc1 (stereo not drawn)	4	-1	6	5
CCOC(=O)CNc1ccc(C(=O)OCC)cc1[N+](=O)[O-]	23	-2	5	3
O=C(COc1ccc2ccccc2c1)Nc1cccc(C(=O)Nc2ccccc2C(=O)O)c1	59*	0	-5	-4
SMILES	CRFBP-R2 block	CRFBP-R2 agonist	DDE Tn6 FP inh	Tn7 DDE FP
O=C1CC(c2cccc(F)c2)SC(N(c2ccccc2)c2ccccc2)=N1 (stereo not drawn)	85*	-1	nt	nt
CCOC(=O)c1c(NC(=O)c2nn(CC)cc2Br)c(C#N)nn1-c1ccccc1	21	1	11	0
COc1ccc2c(C)cc(SCC#N)nc2c1	7	2	nt	nt
CN(C)c1ccc(/C=C(\C#N)C(=O)Nc2nc3c(s2)CCN(Cc2ccccc2)C3)cc1	-459	345*	1	-10
CCN1CCN(Cc2c(O)ccc3c2O/C(=C\c2ccc(C)cc2)C3=O)CC1	-54	54*	2	4
CO[C@H]([C@H](C)/C=C/N(C)C=O)[C@@H](C)C(=O)CC[C@H](C)[C@H](O)[C@H](C)[C@H]1OC(=O)/C=C/C(C)=C/C[C@H](O)C[C@@H]2C=CC[C@@H](C[C@H](OC)[C@@H](C)[C@@H](OC)C[C@@H](OC)[C@@H]1C)O2	nt	nt	-6	-8
CC1=C(C(=O)N(C(C)C)C(C)C)CC(CC(=O)NC2CCCCC2)C(=O)N1Cc1ccccc1 (stereo not drawn)	59*	-3	2	4
COc1ccc(C(C)NC(=O)c2ccccc2)cc1 (stereo not drawn)	-2	0	nt	nt
COC(=O)NN1C(=O)C(c2ccccc2)=C(c2ccc(Cl)cc2)C1=O	51*	-4	-1	5
COc1ccc(CNC(=O)COC(=O)[C@@H]2CCCN2C(=O)c2cccs2)cc1	6	-1	-7	-1
CCOC(=O)/C(C#N)=C\c1cc(C)n(-c2ccccc2)c1C	39	-1	4	5
COC(=O)[C@]12C[C@H](CC(=O)NCCCCc3ccccc3)C(=O)N(CCc3ccc(OC)c(OC)c3)C1=C[C@H](COCc1ccccc1)O[C@@H]2C	nt	nt	-6	3
O=C1N/C(=N/N=C/c2ccc(F)cc2)SC1c1ccccc1 (stereo not drawn)	52*	-1	1	0
Cc1ccc(S(=O)(=O)Nc2ccc3cc([N+](=O)[O-])ccc3c2[N+](=O)[O-])cc1	81*	6	6	4
CN(/N=C/c1ccc(-c2ccc([N+](=O)[O-])cc2)o1)c1ccccc1	-93	79*	-4	-7
CC(C)N1CCc2c(sc(NC(=O)c3cc4cc([N+](=O)[O-])ccc4s3)c2C(N)=O)C1	-137	134*	-10	4
CCOc1ccc(-n2c(SCC(=O)NCc3ccco3)nc3c([nH]c4ccccc43)c2=O)cc1	78*	0	1	-1
Cc1ccc(NC(=O)c2ncn(CCCNCC3CCCO3)n2)cc1C (stereo not drawn)	81*	-1	2	8
CN1C(=O)/C(=C/c2coc3ccc(O)cc3c2=O)SC1=S	-13	1	8	-4
CCCN(C(=O)c1cc(Cl)nc2ccccc12)C1CCS(=O)(=O)C1 (stereo not drawn)	75*	-2	-1	3
O=C1CC(c2ccccc2)Sc2nc(-c3ccccc3)c(-c3ccccc3)n21 (stereo not drawn)	-12	-1	5	7
CCc1cccc(CC)c1N1C(=O)COCC1=O	-9	0	-5	4
COC(=O)Cc1ccc(NC(=S)NCCC(C)C)cc1	88*	-2	-1	-2
CC(C)(C)OC(=O)NCc1cc2c(cc1/C=C/S(=O)(=O)NCc1ccc(F)cc1)OCO2	nt	nt	7	3
CCOC(=O)[C@]12CCCCC/C=C\1N(Cc1ccc(OC)cc1)C(=O)[C@H]2CC(=O)NCc1cccc(C(F)(F)F)c1	nt	nt	3	0
O=C(Nc1ccc(N2CCN(c3ccccc3)CC2)c(F)c1)C1CC1	58*	1	2	-1
CSc1ccc(-c2csc(N3CCC(C(N)=O)CC3)n2)cc1	nt	nt	-1	4
COC(=O)[C@]12C[C@H](CC(=O)N3CCSCC3)C(=O)N(Cc3ccc4c(c3)OCO4)C1=C[C@H](C(C)C)O[C@@H]2C1CC1	nt	nt	-4	0
